Data set [1] is described as follows: Metabolic stability in human liver microsomes assessed as compound remaining preincubated for 5 mins followed by NADPH addition measured after 45 mins by LC/MS analysis. The class given is ADME, Microsome. Particulars: time 50 min, read-out: Stability. The method in brief:
(§1)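 Liver microsomes (final protein 0.75 mg/mL) with compound in 100 mM phosphate buffer pH 7.4, preincubated 5 min at 37 °C. Reaction started with NADPH regeneration system, stopped at 5, 15, 30 and 45 min with acetonitrile containing internal standard. Percent remaining measured by LC/MS, with ketanserin as reference; variation given as RSD of area ratio.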

Data set [2] deals with Staphylococcus aureus. Briefly: Antibacterial activity against Staphylococcus aureus ATCC25923 assessed as reduction in bacterial count at 4 times MIC measured for 3 hrs by time kill curve assay. The class given is functional, organism-based. The method in brief:
(§2)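 Time-kill: log-phase cultures diluted to about 10^6 CFU/mL in MHB with compound at 1×, 2×, 4× or 8× MIC (vancomycin at 2× MIC), shaken at 37 °C. Samples taken at 3, 6, 12 and 24 h, serially diluted and plated on LB agar. Colonies counted after 24 h at 37 °C; detection limit 10^3 CFU/mL.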

Data set [3] can be described thus: Metabolic stability in rat liver microsomes assessed as compound remaining preincubated for 5 mins followed by NADPH addition measured after 15 mins by LC/MS analysis. The class given is ADME, Microsome. Particulars: time 20 min, read-out: Stability. A digest of the protocol:
as §1
Background: Liver microsomes are vesicles of endoplasmic reticulum, rich in cytochrome P450 enzymes.

For data set [4], the system named is Staphylococcus aureus. In words: Antibacterial activity against Staphylococcus aureus ATCC25923 infected in ICR mouse assessed as reduction in bacterial burden in plasma at 25 mg/kg, ip by colony forming unit assay. Format: functional, organism-based.
Data set [5] deals with Bacillus subtilis. In words: Bactericidal activity against Bacillus subtilis ATCC9372 incubated for 24 hrs by broth microdilution method. The class given is functional. A digest of the protocol: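 MBC from the broth microdilution plates (MHB, 2-fold dilutions). After 24 h, 5 µL aliquots from clear wells were plated on LB agar and incubated aerobically 24 h at 37 °C, then colonies counted. MBC = lowest concentration with no colonies.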
On the technique in general: In broth dilution the organism is exposed to a series of concentrations in liquid medium.

Data set [6] deals with Bacillus subtilis. In words: Antibacterial activity against Bacillus subtilis ATCC9372 assessed as bacterial growth inhibition incubated for 18 hrs by CLSI based broth microdilution method. Format: functional. A digest of the protocol: (§3)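 CLSI broth microdilution. Log-phase bacteria in Mueller Hinton broth added to 2-fold serial dilutions spanning 128 to 0.25 or 2 to 0.004 µg/mL. Incubated aerobically for 18 h at 37 °C, then OD600 read. MIC is the lowest concentration giving ≥90% growth inhibition; three independent assays.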

In data set [7] the test system is Staphylococcus aureus. In words: Induction of resistance in Staphylococcus aureus ATCC29213 assessed as fold increase in MIC at 0.5 times MIC after 18 passages incubated for 24 hrs by resistance development assay. Format: functional. A digest of the protocol: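 Serial passage of S. aureus ATCC29213. Initial MIC was found by broth microdilution. Bacteria from the 0.5 × MIC tubes (duplicate) were diluted to about 5 × 10^5 CFU/mL and re-exposed to compound for 24 h at 35 °C, then fold increase in MIC was determined. Repeated for 18 passages, with norfloxacin as comparator.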

Another data set deals with Escherichia coli. In words: Antibacterial activity against Escherichia coli 25922 assessed as bacterial growth inhibition incubated for 18 hrs by CLSI based broth microdilution method. Format: functional. A digest of the protocol: as §3
Data set [8] in a line: AUC (0 to t) in ICR mouse at 1 mg/kg, iv measured for 0.08 to 24 hrs by LC-MS/MS analysis. Format: ADME, organism-based. Details: time 0.08-24 hrs, dose 1 mg/kg, route iv. Particulars: in vivo. The method in brief:
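Male ICR mice, single intravenous dose formulated in 5% DMSO, 4% ethanol, 5% Cremophor EL, 86% water. Blood sampled at 5, 15, 30 min, 1, 2, 4, 8 and 24 h; plasma stored at -20 °C. Compound quantified by LC-MS/MS, with parameters from non-compartmental analysis.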

A short description of data set [9]: Metabolic stability in mouse liver microsomes assessed as half life preincubated for 5 mins followed by NADPH addition measured upto 45 mins by LC/MS analysis. The class given is ADME, Microsome. Particulars: time < 50 min. A digest of the protocol: (§4)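 Liver microsomes at 0.75 mg/mL final protein, with test article and NADPH regeneration system (6 mM) in 100 mM phosphate buffer, pH 7.4. Preincubated 5 min at 37 °C, then started with NADPH. Quenched with acetonitrile containing internal standard at 5, 15, 30 and 45 min, centrifuged, and percent remaining measured by LC/MS. Ketanserin served as reference.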

Data set [10] is described as follows: Selectivity index, ratio of CC50 for African green monkey Vero cells to MIC for Bacillus subtilis ATCC9372. The class given is toxicity, cell-based. Particulars: read-out: Selectivity Index. The method in brief:
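CC50 in Vero cells (72 h Alamar blue) divided by broth microdilution MIC against B. subtilis ATCC9372.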

Data set [11] in a line: Metabolic stability in mouse liver microsomes assessed as compound remaining preincubated for 5 mins followed by NADPH addition measured after 5 mins by LC/MS analysis. Format: ADME, Microsome. Particulars: time 10 min, read-out: Stability. The method in brief:
as §1

A short description of data set [12]: Cmax in ICR mouse at 5 mg/kg, po measured for 0.25 to 24 hrs by LC-MS/MS analysis. Format: ADME, organism-based. Details: time upper 24 hrs, dose 5 mg/kg, time lower 0.25 hrs, route po. Particulars: in vivo. The method in brief:
(§5)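 Male ICR mice dosed orally with a solution of 5% DMSO, 4% ethanol, 5% Cremophor EL and 86% water. Blood collected at 15, 30 min, 1, 2, 4, 6, 8 and 24 h; plasma stored at -20 °C. Plasma levels measured by LC-MS/MS; parameters by non-compartmental analysis, with bioavailability relative to the 1 mg/kg iv dose.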

Data set [13] in a line: AUC (0 to t) in ICR mouse at 5 mg/kg, po measured for 0.25 to 24 hrs by LC-MS/MS analysis. Details: time lower 0.25 hrs, dose 5 mg/kg, time upper 24 hrs, route po. Format: ADME, organism-based. Particulars: in vivo. The method in brief: as §5
Data set [14] deals with Staphylococcus aureus. In words: Selectivity ratio of MBC for Staphylococcus aureus ATCC25923 to MIC for Staphylococcus aureus ATCC25923. The class given is functional. A digest of the protocol:
(§6)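 After 24 h of broth microdilution, 5 µL from clear wells plated on LB agar and incubated aerobically for 24 h at 37 °C. MBC is the lowest concentration with no colonies. Ratio is MBC over MIC, with ≤4 taken as bactericidal and >4 as bacteriostatic.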

A short description of data set [15]: Metabolic stability in rat liver microsomes assessed as half life preincubated for 5 mins followed by NADPH addition measured upto 45 mins by LC/MS analysis. The class given is ADME, Microsome. Particulars: time < 50 min. A digest of the protocol: as §4
Data set [16] concerns Bacillus subtilis. In words: Selectivity ratio of MBC for Bacillus subtilis ATCC9372 to MIC for Bacillus subtilis ATCC9372. Format: functional. A digest of the protocol: as §6
A short description of data set [17]: Metabolic stability in rat liver microsomes assessed as compound remaining preincubated for 5 mins followed by NADPH addition measured after 5 mins by LC/MS analysis. The class given is ADME, Microsome. Particulars: time 10 min, read-out: Stability. The method in brief: as §1
The subject of data set [18] is Staphylococcus aureus. Briefly: Antibacterial activity against Staphylococcus aureus ATCC29213 assessed as bacterial growth inhibition incubated for 18 hrs by CLSI based broth microdilution method. The class given is functional. The method in brief: as §3
A short description of data set [19]: Cytotoxicity against African green monkey Vero cells assessed as reduction in cell viability incubated for 72 hrs by alamar blue staining based assay. Format: toxicity. Particulars: chlorocebus sabaeus. The method in brief:
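Vero cells seeded at about 2 × 10^3 per well, 37 °C, 5% CO2. Compound added after 24 h and incubated 72 h. AlamarBlue (1:10 v/v) then added for 3 h in the dark, read at Ex/Em 560/590 nm. CC50 is the lowest concentration causing 50% loss of viability.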
In general terms: The colour change of resazurin is a common sign of viable cells or microbes.

Data set [20] is described as follows: AUC (0 to infinity) in ICR mouse at 5 mg/kg, po measured for 0.25 to 24 hrs by LC-MS/MS analysis. The class given is ADME, organism-based. Details: time upper 24 hrs, time lower 0.25 hrs, dose 5 mg/kg, route po. Particulars: in vivo. A digest of the protocol: as §5
The subject of data set [21] is Staphylococcus aureus. In words: Antibacterial activity against Staphylococcus aureus ATCC25923 assessed as bacterial growth inhibition at 1 to 8 times MIC measured after 12 hrs by time kill curve assay relative to control. Format: functional. The method in brief:
as §2

The MBC is the smallest concentration meeting the test's criterion for killing. By MIC is commonly meant the lowest concentration found to suppress growth. What is called AUC(0-t) is exposure summed from dosing to a finite time, without extrapolation to infinity. The term half-life denotes the time in which the quantity being followed falls by half. A word on the Cmax: it is the peak of the concentration-time curve. What is called CC50 is the concentration at which the toxic effect on the cells reaches its halfway point. A word on the AUC(0-inf): it is total exposure, with the tail of the curve extrapolated.

In brackets after ≈: the same amount, converted by molar mass. Activity calls are given as the source filed them.

On to `Cc1cc(Cl)ccc1-c1cccc(COc2ccc(F)c(C(N)=O)c2F)c1`, for which, in data set [1], the remaining at 0.75 h is 75%. Also, the result in the data set with Staphylococcus aureus [2] and in the data set on Staphylococcus aureus [4] was Active. In addition, the remaining at 0.25 h in data set [3] was found to be 39%. Besides, the MBC against Bacillus subtilis [5] came out at 0.063 µg/mL (≈ 0.162 µM). In addition, the MIC in the data set with Bacillus subtilis [6] was 0.016 µg/mL (≈ 0.0413 µM); in the data set with Escherichia coli it was > 128 µg/mL; in the data set with Staphylococcus aureus [18], 0.25 µg/mL (≈ 0.645 µM). In addition, the “fold change (FC)” value in the data set on Staphylococcus aureus [7] was found to be 4. For the same compound, the AUC(0-t) in data set [8] is 178 ng·h/mL; in data set [13], 544 ng·h/mL. In addition, the results for the half-life in data set [9] and in data set [15] were 5.09 min and 13.6 min, respectively. Besides, the selectivity ratio in [10] was > 645. Further, the remaining at 5 min in data set [11] was 53.1%; in data set [17], 73.7%. The Cmax in data set [12] was 429 ng/mL. The Selectivity ratio in the data set with Staphylococcus aureus [14] is 2; with Bacillus subtilis [16] it was 4. For the same compound, the CC50 at 72 h in data set [19] was > 20 µg/mL. This compound also registered an AUC(0-inf) in data set [20] of 559 ng·h/mL. Besides, in the data set with Staphylococcus aureus [21], the “inhibition (INH)” value stood at 100%.

The record behind these values is ChEMBL document CHEMBL5338714, “Design, synthesis and biological evaluation of biphenyl-benzamides as potent FtsZ inhibitors” (Eur J Med Chem, 2022).
